Published values collected from several papers.
Lines come from different studies, so protocols differ.
ST14: Suppressor of tumorigenicity 14 protein (ST14, Homo sapiens, UniProt Q9Y5Y6)
CDK2 with cyclin A2: Cyclin-dependent kinase 2, with cyclin A2 (CDK2, Homo sapiens, UniProt P24941)

CNc1ncc2c(/C=C/C(=O)N3CCC(OC)CC3)nn(Cc3cccc(C(F)(F)F)c3)c2n1 — remaining activity (Cyclin-dependent kinase 8, with cyclin C (CDK8, Homo sapiens, UniProt P49336); enzyme activity; inhibitor; radiometric; 1 µM): 105%
C=CC[C@H](NC(=O)[C@H](Cc1cscn1)NC(=O)CCc1ccccc1)C(=O)N[C@@H](CCCNC(=N)N)C(=O)c1nc2ccccc2s1 — remaining activity (ST14; enzyme activity; inhibitor; 0.1 µM): 41%
C=CC(=O)N1CCC(COCC(=O)N2CCN(c3nc(-c4cnc(N)nc4C(F)F)nc(N4CCOC[C@@H]4C)n3)CC2)CC1 — remaining binding (Protein kinase C eta type (PRKCH, Homo sapiens, UniProt P24723); binding; competition with immobilised ligand; 1 µM): 100%
N=C(N)NCCC[C@H](NC(=O)[C@@H](NC(=O)[C@H](Cc1cscn1)NC(=O)CCc1ccccc1)C(c1ccccc1)c1ccccc1)C(=O)c1nc2ccccc2s1 — remaining activity (ST14; enzyme activity; inhibitor; 0.1 µM): 76%
CNC(=O)c1cc(Oc2ccc(NC(=O)Nc3ccc(Cl)c(C(F)(F)F)c3)cc2)ccn1 — inhibition (CDK2 with cyclin A2; enzyme activity; inhibitor; 1 µM): 81.4%
COc1cc(-c2cncc3c2CN(C)Cc2cc(N4CCNCC4)ccc2-3)cc(OC)c1OC — remaining activity (Vascular endothelial growth factor receptor 3 (FLT4, Homo sapiens, UniProt P35916); enzyme activity; inhibitor; 1 µM): 86%
CC(=O)Nc1c(N)nc(SCC(=O)NN)[nH]c1=O — inhibition (CDK2 with cyclin A2; enzyme activity; inhibitor; 10 nM): 22.9%
N=C(N)NCCC[C@H](NC(=O)C1(NC(=O)[C@H](Cc2cscn2)NC(=O)CCc2ccccc2)CCCC1)C(=O)c1nc2ccccc2s1 — remaining activity (ST14; enzyme activity; inhibitor; 0.1 µM): 84%
CC(=O)Nc1c(N)nc(SCC(=O)N/N=C/c2ccc([N+](=O)[O-])cc2)[nH]c1=O — inhibition (CDK2 with cyclin A2; enzyme activity; inhibitor; 0.1 µM): 37.6%
Cc1cc([C@@H](C)Nc2ccccc2C(=O)O)c2nc(N3CCC(F)(F)CC3)c(C#N)c(=O)n2c1 — remaining binding (Serine/threonine-protein kinase pim-1 (PIM1, Homo sapiens, UniProt P11309); binding; competition with immobilised ligand; 10 µM): 100%
